Laboratory results from ChEMBL document CHEMBL2086252, “Syntheses and evaluation of anticonvulsant activity of novel branched alkyl carbamates” (J Med Chem, 2012).
Calls of active or inactive are those of the source. No cut-off for these calls is given here.

How the values were obtained:
[1] = tested on: Rattus norvegicus; assay: Neurotoxicity in pilocarpine-induced status epilepticus Sprague-Dawley albino rat model assessed as minimal motor impairment at 100 mg/kg, ip after 1 hr by rotarod test; type: toxicity, organism-based; parameters: dose 100 mg/kg, route intraperitoneal; settings: in vivo
[2] = tested on: Mus musculus; assay: Anticonvulsant activity in albino CF1 mouse assessed as protection against maximal electroshock-induced seizures at 300 mg/kg, ip after 4 hrs; type: functional, organism-based; parameters: dose 300 mg/kg
How it was run: (§1)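 Mice dosed ip at 30, 100 or 300 mg/kg, then tested 0.5 h and 4 h after administration in the MES or scMet test. Protection was recorded as animals protected over animals tested. Neurotoxicity was recorded as motor impairment or sedation, as animals affected over animals tested.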

[3] = tested on: Rattus norvegicus; assay: Neurotoxicity in pilocarpine-induced status epilepticus Sprague-Dawley albino rat model assessed as minimal motor impairment at 100 mg/kg, ip after 4 hrs by rotarod test; type: toxicity, organism-based; parameters: dose 100 mg/kg, route intraperitoneal; settings: in vivo
[4] = tested on: Mus musculus; assay: Anticonvulsant activity in albino CF1 mouse assessed as protection against maximal electroshock-induced seizures at 30 mg/kg, ip after 0.5 hrs; type: functional, organism-based; parameters: dose 30 mg/kg; how it was run: as §1
[5] = tested on: Rattus norvegicus; assay: Neurotoxicity in pilocarpine-induced status epilepticus Sprague-Dawley albino rat model assessed as minimal motor impairment at 300 mg/kg, ip after 0.25 hr by rotarod test; type: toxicity, organism-based; parameters: dose 300 mg/kg, route intraperitoneal; settings: in vivo
How it was run: (§2)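 Rat pilocarpine status epilepticus model: test carbamate given at 0 or 30 min after the first observed Racine stage 3 motor seizure, which marks SE onset. Neurotoxicity was scored within the same model.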

[6] = tested on: Mus musculus; assay: Anticonvulsant activity in albino CF1 mouse assessed as protection against subcutaneous metrazol-induced seizures at 300 mg/kg, ip after 4 hrs; type: functional, organism-based; parameters: dose 300 mg/kg; how it was run: as §1
[7] = tested on: Mus musculus; assay: Anticonvulsant activity in albino CF1 mouse assessed as protection against subcutaneous metrazol-induced seizures at 30 mg/kg, ip after 0.5 hrs; type: functional, organism-based; parameters: dose 30 mg/kg; how it was run: as §1
[8] = tested on: Rattus norvegicus; assay: Neurotoxicity in pilocarpine-induced status epilepticus Sprague-Dawley albino rat model assessed as minimal motor impairment at 100 mg/kg, ip after 2 hrs by rotarod test; type: toxicity, organism-based; parameters: dose 100 mg/kg, route intraperitoneal; settings: in vivo
[9] = tested on: Mus musculus; assay: Neurotoxicity in albino CF1 mouse assessed as minimal motor impairment at 300 mg/kg, ip after 4 hrs by rotarod test; type: toxicity, organism-based; parameters: dose 300 mg/kg, route intraperitoneal; settings: in vivo; how it was run: as §1
[10] = tested on: Rattus norvegicus; assay: Neurotoxicity in pilocarpine-induced status epilepticus Sprague-Dawley albino rat model assessed as minimal motor impairment at 300 mg/kg, ip after 0.5 hrs by rotarod test; type: toxicity, organism-based; parameters: dose 300 mg/kg, route intraperitoneal; settings: in vivo; how it was run: as §2
[11] = tested on: Mus musculus; assay: Neurotoxicity in albino CF1 mouse assessed as minimal motor impairment at 30 mg/kg, ip after 4 hrs by rotarod test; type: toxicity, organism-based; parameters: dose 30 mg/kg, route intraperitoneal; settings: in vivo; how it was run: as §1
[12] = tested on: Rattus norvegicus; assay: Neurotoxicity in pilocarpine-induced status epilepticus Sprague-Dawley albino rat model assessed as minimal motor impairment at 100 mg/kg, ip after 0.25 hr by rotarod test; type: toxicity, organism-based; parameters: dose 100 mg/kg, route intraperitoneal; settings: in vivo
[13] = tested on: Mus musculus; assay: Anticonvulsant activity in albino CF1 mouse assessed as protection against maximal electroshock-induced seizures at 30 mg/kg, ip after 4 hrs; type: functional, organism-based; parameters: dose 30 mg/kg; how it was run: as §1
[14] = tested on: Mus musculus; assay: Neurotoxicity in albino CF1 mouse assessed as minimal motor impairment at 100 mg/kg, ip after 0.5 hrs by rotarod test; type: toxicity, organism-based; parameters: dose 100 mg/kg, route intraperitoneal; settings: in vivo; how it was run: as §1
[15] = tested on: Mus musculus; assay: Anticonvulsant activity in albino CF1 mouse assessed as protection against subcutaneous metrazol-induced seizures at 100 mg/kg, ip after 0.5 hrs; type: functional, organism-based; parameters: dose 100 mg/kg; how it was run: as §1
[16] = tested on: Mus musculus; assay: Anticonvulsant activity in albino CF1 mouse assessed as protection against subcutaneous metrazol-induced seizures at 100 mg/kg, ip after 4 hrs; type: functional, organism-based; parameters: dose 100 mg/kg; how it was run: as §1
[17] = tested on: Mus musculus; assay: Anticonvulsant activity in albino CF1 mouse assessed as protection against subcutaneous metrazol-induced seizures at 30 mg/kg, ip after 4 hrs; type: functional, organism-based; parameters: dose 30 mg/kg; how it was run: as §1
[18] = tested on: Mus musculus; assay: Anticonvulsant activity in albino CF1 mouse assessed as protection against subcutaneous metrazol-induced seizures at 300 mg/kg, ip after 0.5 hrs; type: functional, organism-based; parameters: dose 300 mg/kg; how it was run: as §1
[19] = tested on: Rattus norvegicus; assay: Neurotoxicity in pilocarpine-induced status epilepticus Sprague-Dawley albino rat model assessed as minimal motor impairment at 300 mg/kg, ip after 2 hrs by rotarod test; type: toxicity, organism-based; parameters: dose 300 mg/kg, route intraperitoneal; settings: in vivo; how it was run: as §2
[20] = tested on: Mus musculus; assay: Anticonvulsant activity in albino CF1 mouse assessed as protection against maximal electroshock-induced seizures at 100 mg/kg, ip after 4 hrs; type: functional, organism-based; parameters: dose 100 mg/kg; how it was run: as §1
[21] = tested on: Rattus norvegicus; assay: Neurotoxicity in pilocarpine-induced status epilepticus Sprague-Dawley albino rat model assessed as minimal motor impairment at 100 mg/kg, ip after 0.5 hrs by rotarod test; type: toxicity, organism-based; parameters: dose 100 mg/kg, route intraperitoneal; settings: in vivo
[22] = tested on: Rattus norvegicus; assay: Anticonvulsant activity in Sprague-Dawley albino rat assessed as protection against pilocarpine-induced status epilepticus at 200 mg/kg, ip; type: functional, organism-based; parameters: dose 200 mg/kg
How it was run: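 Pilocarpine status epilepticus model in rats. Number and severity of convulsive seizures were observed behaviourally.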

[23] = tested on: Mus musculus; assay: Neurotoxicity in albino CF1 mouse assessed as minimal motor impairment at 100 mg/kg, ip after 4 hrs by rotarod test; type: toxicity, organism-based; parameters: dose 100 mg/kg, route intraperitoneal; settings: in vivo; how it was run: as §1
[24] = tested on: Mus musculus; assay: Neurotoxicity in albino CF1 mouse assessed as minimal motor impairment at 300 mg/kg, ip after 0.5 hrs by rotarod test; type: toxicity, organism-based; parameters: dose 300 mg/kg, route intraperitoneal; settings: in vivo; how it was run: as §1
[25] = tested on: Rattus norvegicus; assay: Neurotoxicity in pilocarpine-induced status epilepticus Sprague-Dawley albino rat model assessed as minimal motor impairment at 300 mg/kg, ip after 4 hrs by rotarod test; type: toxicity, organism-based; parameters: dose 300 mg/kg, route intraperitoneal; settings: in vivo; how it was run: as §2
[26] = tested on: Mus musculus; assay: Neurotoxicity in albino CF1 mouse assessed as minimal motor impairment at 30 mg/kg, ip after 0.5 hrs by rotarod test; type: toxicity, organism-based; parameters: dose 30 mg/kg, route intraperitoneal; settings: in vivo; how it was run: as §1
[27] = tested on: Mus musculus; assay: Anticonvulsant activity in albino CF1 mouse assessed as protection against maximal electroshock-induced seizures at 300 mg/kg, ip after 0.5 hrs; type: functional, organism-based; parameters: dose 300 mg/kg; how it was run: as §1

## CC(C)C(C)COC(N)=O (racemic)
[1]
  Activity: Non-toxic
[2]
  Activity: inactive
[3]
  Activity: Non-toxic
[4]
  Activity: inactive
[5]
  Activity: Toxic
[6]
  Activity: inactive
[7]
  Activity: inactive
[8]
  Activity: Non-toxic
[9]
  Activity: Non-toxic
[10]
  Activity: Toxic
[11]
  Activity: Non-toxic
[12]
  Activity: Non-toxic
[13]
  Activity: inactive
[14]
  Activity: Non-toxic
[15]
  Activity: inactive
[16]
  Activity: inactive
[17]
  Activity: inactive
[18]
  Activity: Active
[19]
  Activity: Non-toxic
[20]
  Activity: inactive
[21]
  Activity: Non-toxic
[22]
  Activity: Active
[23]
  Activity: Non-toxic
[24]
  Activity: Toxic
[25]
  Activity: Non-toxic
[26]
  Activity: Non-toxic
[27]
  Activity: Active
